Measured values from ChEMBL document CHEMBL1130231, “Betidamino acid scan of the GnRH antagonist acyline” (J Med Chem, 1997).
Calls of active or inactive are those of the source. The rule behind the calls is not given here.

Target: T1, Gonadotropin-releasing hormone receptor (Rattus norvegicus, UniProt P30969)
T1 sequence (P30969 whole entry): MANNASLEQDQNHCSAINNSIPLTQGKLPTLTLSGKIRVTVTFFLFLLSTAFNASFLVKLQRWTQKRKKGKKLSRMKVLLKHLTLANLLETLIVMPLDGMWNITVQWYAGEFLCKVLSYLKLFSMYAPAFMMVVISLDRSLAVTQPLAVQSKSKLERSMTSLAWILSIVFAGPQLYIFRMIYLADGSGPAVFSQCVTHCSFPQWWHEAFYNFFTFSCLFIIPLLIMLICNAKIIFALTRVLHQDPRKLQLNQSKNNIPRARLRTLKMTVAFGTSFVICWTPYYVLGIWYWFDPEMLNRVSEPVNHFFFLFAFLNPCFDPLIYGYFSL
Assay: Inhibition of binding of radiolabeled histrelin to Gonadotropin-releasing hormone receptor (GnRHr) in rat pituitary gland membranes
Format: cell membranes, Membrane
Outline: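 Rat anterior pituitary membranes (male and female glands equal numbers), homogenized in 0.32 M sucrose/aprotinin, 4000g pellet, diluted 15-fold in 10 mM Hepes, 0.2% BSA, pH 7.6. Filtration onto PEI-treated glass filters, scintillation counting. IC50 in nM, duplicate, n = 1.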

Row | SMILES | IC50 [nM]
1 | CC(=O)Nc1ccc(C[C@H](NC(=O)[C@H](CO)NC(=O)[C@@H](Cc2cccnc2)NC(=O)[C@@H](Cc2ccc(Cl)cc2)NC(=O)[C@H](NC(C)=O)NC(=O)c2ccc3ccccc3c2)C(=O)N[C@H](Cc2ccc(NC(C)=O)cc2)C(=O)N[C@@H](CC(C)C)C(=O)N[C@@H](CCCCNC(C)C)C(=O)N2CCC[C@H]2C(=O)N[C@H](C)C(N)=O)cc1 | 0.88
2 | CC(=O)Nc1ccc(C[C@H](NC(=O)[C@H](CO)NC(=O)[C@@H](Cc2cccnc2)NC(=O)[C@@H](Cc2ccc(Cl)cc2)NC(=O)[C@@H](Cc2ccc3ccccc3c2)NC(C)=O)C(=O)N[C@H](Cc2ccc(NC(C)=O)cc2)C(=O)N[C@@H](CC(C)C)C(=O)N[C@@H](C(=O)N2CCC[C@H]2C(=O)N[C@H](C)C(N)=O)N(C)C(=O)CCNC(C)C)cc1 (single isomer, unassigned) | 2.4
3 | CC(=O)Nc1ccc(C[C@H](NC(=O)[C@H](NC(=O)CO)NC(=O)[C@@H](Cc2cccnc2)NC(=O)[C@@H](Cc2ccc(Cl)cc2)NC(=O)[C@@H](Cc2ccc3ccccc3c2)NC(C)=O)C(=O)N[C@H](Cc2ccc(NC(C)=O)cc2)C(=O)N[C@@H](CC(C)C)C(=O)N[C@@H](CCCCNC(C)C)C(=O)N2CCC[C@H]2C(=O)N[C@H](C)C(N)=O)cc1 (single isomer, unassigned) | 0.3
4 | CC(=O)Nc1ccc(C[C@H](NC(=O)[C@H](CO)NC(=O)[C@H](NC(=O)c2ccncc2)NC(=O)[C@@H](Cc2ccc(Cl)cc2)NC(=O)[C@@H](Cc2ccc3ccccc3c2)NC(C)=O)C(=O)N[C@H](Cc2ccc(NC(C)=O)cc2)C(=O)N[C@@H](CC(C)C)C(=O)N[C@@H](CCCCNC(C)C)C(=O)N2CCC[C@H]2C(=O)N[C@H](C)C(N)=O)cc1 (single isomer, unassigned) | 220
5 | CC(=O)Nc1ccc(C[C@H](NC(=O)[C@H](CO)NC(=O)[C@@H](Cc2cccnc2)NC(=O)[C@@H](Cc2ccc(Cl)cc2)NC(=O)[C@@H](NC(C)=O)NC(=O)c2ccc3ccccc3c2)C(=O)N[C@H](Cc2ccc(NC(C)=O)cc2)C(=O)N[C@@H](CC(C)C)C(=O)N[C@@H](CCCCNC(C)C)C(=O)N2CCC[C@H]2C(=O)N[C@H](C)C(N)=O)cc1 | 3
6 | CC(=O)Nc1ccc(C[C@H](NC(=O)[C@H](CO)NC(=O)[C@@H](Cc2cccnc2)NC(=O)[C@@H](Cc2ccc(Cl)cc2)NC(=O)[C@@H](Cc2ccc3ccccc3c2)NC(C)=O)C(=O)N[C@H](Cc2ccc(NC(C)=O)cc2)C(=O)N[C@@H](CC(C)C)C(=O)N[C@@H](CCCCNC(C)C)C(=O)N2CCC[C@H]2C(=O)N[C@@H](C)C(N)=O)cc1 | 0.38
7 | CC(=O)Nc1ccc(C[C@H](NC(=O)[C@H](CO)NC(=O)[C@@H](Cc2cccnc2)NC(=O)[C@@H](Cc2ccc(Cl)cc2)NC(=O)[C@@H](Cc2ccc3ccccc3c2)NC(C)=O)C(=O)N[C@H](Cc2ccc(NC(C)=O)cc2)C(=O)N[C@H](C(=O)N[C@@H](CCCCNC(C)C)C(=O)N2CCC[C@H]2C(=O)N[C@H](C)C(N)=O)N(C)C(=O)C(C)C)cc1 | 0.53
8 | CC(=O)Nc1ccc(C[C@H](NC(=O)[C@H](CO)NC(=O)[C@@H](Cc2cccnc2)NC(=O)[C@@H](Cc2ccc(Cl)cc2)NC(=O)[C@@H](Cc2ccc3ccccc3c2)NC(C)=O)C(=O)N[C@H](C(=O)N[C@@H](CC(C)C)C(=O)N[C@@H](CCCCNC(C)C)C(=O)N2CCC[C@H]2C(=O)N[C@H](C)C(N)=O)N(C)C(=O)c2ccc(NC(C)=O)cc2)cc1 (mixture of isomers) | 5.3
9 | CC(=O)Nc1ccc(C[C@H](NC(=O)[C@H](CO)NC(=O)[C@H](Cc2cccnc2)NC(=O)[C@@H](Cc2ccc(Cl)cc2)NC(=O)[C@@H](Cc2ccc3ccccc3c2)NC(C)=O)C(=O)N[C@H](Cc2ccc(NC(C)=O)cc2)C(=O)N[C@@H](CC(C)C)C(=O)N[C@@H](CCCCNC(C)C)C(=O)N2CCC[C@H]2C(=O)N[C@H](C)C(N)=O)cc1 | 0.23
10 | CC(=O)Nc1ccc(C[C@H](NC(=O)[C@H](CO)NC(=O)[C@@H](Cc2cccnc2)NC(=O)[C@@H](Cc2ccc(Cl)cc2)NC(=O)[C@@H](Cc2ccc3ccccc3c2)NC(C)=O)C(=O)N[C@H](Cc2ccc(NC(C)=O)cc2)C(=O)N[C@@H](NC(=O)C(C)C)C(=O)N[C@@H](CCCCNC(C)C)C(=O)N2CCC[C@H]2C(=O)N[C@H](C)C(N)=O)cc1 | 2
11 | CC(=O)Nc1ccc(C[C@H](NC(=O)[C@H](CO)NC(=O)[C@@H](Cc2cccnc2)NC(=O)[C@@H](Cc2ccc(Cl)cc2)NC(=O)[C@@H](Cc2ccc3ccccc3c2)NC(C)=O)C(=O)N[C@H](Cc2ccc(NC(C)=O)cc2)C(=O)N[C@@H](NC(C)=O)C(=O)N[C@@H](CCCCNC(C)C)C(=O)N2CCC[C@H]2C(=O)N[C@H](C)C(N)=O)cc1 | 5
12 | CC(=O)Nc1ccc(C[C@H](NC(=O)[C@H](CO)NC(=O)[C@@H](Cc2cccnc2)NC(=O)[C@@H](Cc2ccc(Cl)cc2)NC(=O)[C@@H](Cc2ccc3ccccc3c2)NC(C)=O)C(=O)N[C@H](Cc2ccc(NC(C)=O)cc2)C(=O)N[C@@H](CC(C)C)C(=O)NC(NC(=O)CNC(=N)N)C(=O)N2CCC[C@H]2C(=O)N[C@H](C)C(N)=O)cc1 (some centres not stated) | 0.74
13 | CC(=O)Nc1ccc(C[C@H](NC(=O)[C@H](CO)NC(=O)[C@@H](Cc2cccnc2)NC(=O)[C@@H](Cc2ccc(Cl)cc2)NC(=O)[C@@H](Cc2ccc3ccccc3c2)NC(C)=O)C(=O)N[C@H](Cc2ccc(NC(C)=O)cc2)C(=O)N[C@@H](CC(C)C)C(=O)N[C@@H](CCCCNC(C)C)C(=O)N2CCC[C@H]2C(=O)N[C@H](NC=O)C(N)=O)cc1 (single isomer, unassigned) | 0.59
14 | CC(=O)Nc1ccc(C[C@H](NC(=O)[C@H](CO)NC(=O)[C@@H](Cc2cccnc2)NC(=O)[C@@H](Cc2ccc(Cl)cc2)NC(=O)[C@@H](Cc2ccc3ccccc3c2)NC(C)=O)C(=O)N[C@H](Cc2ccc(NC(C)=O)cc2)C(=O)N[C@@H](CC(C)C)C(=O)N[C@@H](CCCCNC(C)C)C(=O)N2CCC[C@H]2C(=O)N[C@@H](NC=O)C(N)=O)cc1 (single isomer, unassigned) | 0.62
15 | CC(=O)Nc1ccc(C[C@H](NC(=O)[C@H](CO)NC(=O)[C@@H](Cc2cccnc2)NC(=O)[C@@H](Cc2ccc(Cl)cc2)NC(=O)[C@@H](NC(C)=O)N(C)C(=O)c2ccc3ccccc3c2)C(=O)N[C@H](Cc2ccc(NC(C)=O)cc2)C(=O)N[C@@H](CC(C)C)C(=O)N[C@@H](CCCCNC(C)C)C(=O)N2CCC[C@H]2C(=O)N[C@H](C)C(N)=O)cc1 (single isomer, unassigned) | 0.3
16 | CC(=O)Nc1ccc(C[C@H](NC(=O)[C@H](CO)NC(=O)[C@@H](Cc2cccnc2)NC(=O)[C@@H](Cc2ccc(Cl)cc2)NC(=O)[C@@H](Cc2ccc3ccccc3c2)NC(C)=O)C(=O)N[C@H](Cc2ccc(NC(C)=O)cc2)C(=O)N[C@@H](CNC(=O)C(C)C)C(=O)N[C@@H](CCCCNC(C)C)C(=O)N2CCC[C@H]2C(=O)N[C@H](C)C(N)=O)cc1 | 2
17 | CC(=O)Nc1ccc(C[C@H](NC(=O)[C@H](CO)NC(=O)[C@@H](Cc2cccnc2)NC(=O)[C@@H](Cc2ccc(Cl)cc2)NC(=O)[C@@H](Cc2ccc3ccccc3c2)NC(C)=O)C(=O)N[C@@H](C(=O)N[C@@H](CC(C)C)C(=O)N[C@@H](CCCCNC(C)C)C(=O)N2CCC[C@H]2C(=O)N[C@H](C)C(N)=O)N(C)C(=O)c2ccc(NC(C)=O)cc2)cc1 (mixture of isomers) | 1.9
18 | CC(=O)Nc1ccc(C[C@H](NC(=O)[C@H](CO)NC(=O)[C@H](NC(=O)c2cccnc2)NC(=O)[C@@H](Cc2ccc(Cl)cc2)NC(=O)[C@@H](Cc2ccc3ccccc3c2)NC(C)=O)C(=O)N[C@H](Cc2ccc(NC(C)=O)cc2)C(=O)N[C@@H](CC(C)C)C(=O)N[C@@H](CCCCNC(C)C)C(=O)N2CCC[C@H]2C(=O)N[C@H](C)C(N)=O)cc1 | 0.76
19 | CN[C@@H](NC(=O)[C@@H]1CCCN1C(=O)[C@H](CCCCNC(C)C)NC(=O)[C@H](CC(C)C)NC(=O)[C@@H](Cc1ccc(NC(C)=O)cc1)NC(=O)[C@H](Cc1ccc(NC(C)=O)cc1)NC(=O)[C@H](CO)NC(=O)[C@@H](Cc1cccnc1)NC(=O)[C@@H](Cc1ccc(Cl)cc1)NC(=O)[C@@H](Cc1ccc2ccccc2c1)NC(C)=O)C(N)=O | 0.9
20 | CC(=O)Nc1ccc(C[C@H](NC(=O)[C@@H](NC(=O)[C@@H](Cc2cccnc2)NC(=O)[C@@H](Cc2ccc(Cl)cc2)NC(=O)[C@@H](Cc2ccc3ccccc3c2)NC(C)=O)N(C)C=O)C(=O)N[C@H](Cc2ccc(NC(C)=O)cc2)C(=O)N[C@@H](CC(C)C)C(=O)N[C@@H](CCCCNC(C)C)C(=O)N2CCC[C@H]2C(=O)N[C@H](C)C(N)=O)cc1 (single isomer, unassigned) | 5.5

System: Rattus norvegicus
Assay: Ratio of ovulated rats to total number of rats determined in a anti-ovulatory assay by administering 2.5 microg of compound; 2/8
Format: functional, organism-based

Row | SMILES | ov. rat/total
21 | CC(=O)Nc1ccc(C[C@H](NC(=O)[C@H](CO)NC(=O)[C@@H](Cc2cccnc2)NC(=O)[C@@H](Cc2ccc(Cl)cc2)NC(=O)[C@@H](Cc2ccc3ccccc3c2)NC(C)=O)C(=O)N[C@@H](C(=O)N[C@@H](CC(C)C)C(=O)N[C@@H](CCCCNC(C)C)C(=O)N2CCC[C@@H]2C(=O)N[C@H](C)C(N)=O)N(C)C(=O)c2ccc(NC(C)=O)cc2)cc1 (mixture of isomers) | Partially active

System: Rattus norvegicus
Assay: Ratio of ovulated rats to total number of rats determined in a anti-ovulatory assay by administering 5 microg of compound; 0/8
Format: functional, organism-based

Row | SMILES | ov. rat/total
22 | CC(=O)Nc1ccc(C[C@H](NC(=O)[C@@H](NC=O)NC(=O)[C@@H](Cc2cccnc2)NC(=O)[C@@H](Cc2ccc(Cl)cc2)NC(=O)[C@@H](Cc2ccc3ccccc3c2)NC(C)=O)C(=O)N[C@H](Cc2ccc(NC(C)=O)cc2)C(=O)N[C@@H](CC(C)C)C(=O)N[C@@H](CCCCNC(C)C)C(=O)N2CCC[C@@H]2C(=O)N[C@H](C)C(N)=O)cc1 (single isomer, unassigned) | Active
